These results are taken from ChEMBL document CHEMBL1126276, “Synthesis and antimalarial properties of 1-imino derivatives of 7-chloro-3-substituted-3,4-dihydro-1,9(2H,10H)-acridinediones and related structures” (J Med Chem, 1992).

For series [1], the system named is Plasmodium berghei. Briefly: Antimalarial activity was measured against mice (Mus musculus) infected with Plasmodium berghei by subcutaneous administration of 640 mg/kg dose. The conditions noted are these: in vivo, sc. Set-up: dose 640 mg/kg, route subcutaneous. In kind it is organism-based. The essentials: (§1)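 […] in mice infected with a normal drug-sensitive P. berghei strain. Compound dissolved or suspended in sesame or peanut oil, given as a single subcutaneous dose 72 h postinfection.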

Series [2] has as its system Plasmodium berghei. Nature of the series: Antimalarial activity in Plasmodium berghei infected mice (Mus musculus) after subcutaneous 160 mg/kg dose. In kind it is functional. In outline:
(§2)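 Normal drug-sensitive P. berghei strain in mice. Compound dissolved or suspended in sesame or peanut oil, given parenterally as a single subcutaneous dose 72 h postinfection.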

For series [3], the system named is Plasmodium berghei. Briefly: Antimalarial activity in Plasmodium berghei infected mice (Mus musculus) after subcutaneous 320 mg/kg dose. In kind it is functional. The essentials: as §2
In series [4] the test system is Plasmodium berghei. Nature of the series: (§3) Antimalarial activity in Plasmodium berghei infected mice (Mus musculus) after 40 mg/kg subcutaneous dose. In kind it is functional. In outline:
as §2

For series [5], the system named is Plasmodium berghei. Nature of the series: Antimalarial activity in Plasmodium berghei infected mice (Mus musculus) after subcutaneous 640 mg/kg dose. In kind it is functional. In outline: as §2
Series [6] concerns Plasmodium berghei. Briefly: (§4) Antimalarial activity in Plasmodium berghei infected mice (Mus musculus) after 80 mg/kg subcutaneous dose. In kind it is functional. In outline:
as §2

The subject of series [7] is Plasmodium berghei. Nature of the series: (§5) Antimalarial activity in Plasmodium berghei infected mice (Mus musculus) after 20 mg/kg subcutaneous dose. In kind it is functional. The essentials:
as §1

Series [8] has as its system Plasmodium berghei. The description is as §4. In kind it is functional. The essentials:
as §1
The source holds these as a separate data set.

Series [9] has as its system Plasmodium berghei. The description is as §3. In kind it is functional. The essentials:
as §1
This is another data set of the same source.

Series [10] has as its system Plasmodium berghei. The series is described as §5. In kind it is functional. In outline: as §2
The source holds these as a separate data set.

Series [11] has as its system Plasmodium berghei. Nature of the series: Antimalarial activity in Plasmodium berghei infected mice (Mus musculus) after 320 mg/kg subcutaneous dose. In kind it is functional. The essentials: as §1
The subject of series [12] is Plasmodium berghei. Briefly: Antimalarial activity Plasmodium berghei infected mice (Mus musculus) after 640 mg/kg subcutaneous dose. In kind it is functional. The essentials: as §1
Series [13] relates to Plasmodium berghei. Nature of the series: Antimalarial activity in Plasmodium berghei infected mice (Mus musculus) after 160 mg/kg subcutaneous dose. In kind it is functional. In outline: as §1

With `O=c1c2c(n(O)c3ccc(Cl)cc13)CC(c1ccc(C(F)(F)F)cc1)C/C2=N\CCCN1CCCCC1` (stereo not drawn), the “No. of toxic deaths” value in the series on Plasmodium berghei [1] was found to be 4. In addition, the “No. of cured mice” value in the series on Plasmodium berghei [2] came out at 5; in the series on Plasmodium berghei [3], 5; in the series on Plasmodium berghei [4], 3; with Plasmodium berghei [5], 1; in the series on Plasmodium berghei [6] it was 3. For the same compound, the “Delta mean survival time” value is 8.5 in the series on Plasmodium berghei [7], 12 in the series with Plasmodium berghei [8] and 10 in the series with Plasmodium berghei [9].

Consider `CCN(CC)CCCC(C)/N=C1\CC(c2ccc(Cl)cc2Cl)Cc2nc3ccc(Cl)cc3c(O)c21` (stereo not drawn), for which the “No. of cured mice” value is reported as 5 with Plasmodium berghei [2]; 3 with Plasmodium berghei [10]; 5 with Plasmodium berghei [3]; 4 with Plasmodium berghei [4]; 5 with Plasmodium berghei [5]; 5 with Plasmodium berghei [6]. In addition, the “Delta mean survival time” value in the series with Plasmodium berghei [7] is on record as 10.2; in the series on Plasmodium berghei [9] it was 13.7.

Take `OCCNCC/N=C1\CC(c2ccc(Cl)cc2Cl)Cc2nc3ccc(Cl)cc3c(O)c21` (stereo not drawn): the “No. of cured mice” value with Plasmodium berghei [2], in the series with Plasmodium berghei [10], in the series with Plasmodium berghei [3], in the series with Plasmodium berghei [4], in the series on Plasmodium berghei [5] and with Plasmodium berghei [6] was 5 in each case.

`O=C1CC(c2ccc(Cl)cc2Cl)Cc2c1c(=O)c1cc(Cl)ccc1n2O` (stereo not drawn): the “No. of cured mice” value with Plasmodium berghei [2] was 5; in the series with Plasmodium berghei [10] it was 2; in the series on Plasmodium berghei [3] it was 5; in the series with Plasmodium berghei [4] it was 5; in the series with Plasmodium berghei [5], 5; in the series on Plasmodium berghei [6] it was 5. Further, the “Delta mean survival time” value with Plasmodium berghei [7] is given as 1.9.

As for `CCN(CC)CC/N=C1\CC(c2ccc(Cl)c(Cl)c2)Cc2c1c(=O)c1cc(Cl)ccc1n2O` (stereo not drawn), the “No. of cured mice” value amounted to 5 with Plasmodium berghei [2]; 1 in the series with Plasmodium berghei [10]; 5 in the series with Plasmodium berghei [3]; 3 in the series with Plasmodium berghei [4]; 5 in the series on Plasmodium berghei [5]; 3 with Plasmodium berghei [6]. Further, the “Delta mean survival time” value amounted to 10.5 in the series with Plasmodium berghei [7], 12.7 with Plasmodium berghei [8] and 8.8 with Plasmodium berghei [9].

Turning to `COc1ccccc1C1CC(=O)c2c(n(O)c3ccc(Cl)cc3c2=O)C1` (stereo not drawn), in the series on Plasmodium berghei [1], the “No. of toxic deaths” value came out at 3. Also, the “Delta mean survival time” value in the series with Plasmodium berghei [7] was 0.8; with Plasmodium berghei [11] it was 2.2; in the series on Plasmodium berghei [8] it was 1.8; with Plasmodium berghei [9] it was 2.2.

For the compound `CC1/C(=N\CCCN(C)C)c2c(nc3ccc(Cl)cc3c2O)CC1c1ccc(C(F)(F)F)cc1` (stereo in doubt; trans), the “No. of cured mice” value in the series on Plasmodium berghei [2] (160 mg/kg) amounted to 5; in the series on Plasmodium berghei [10] (20 mg/kg), 1; with Plasmodium berghei [3], 4; in the series with Plasmodium berghei [5] it was 1. The “Delta mean survival time” value is listed as 11 with Plasmodium berghei [7] (20 mg/kg), 3.7 with Plasmodium berghei [11] (320 mg/kg) and 2.7 with Plasmodium berghei [12] (640 mg/kg).

As for `CCN(CC)CC(C)(C)C/N=C1\CC(c2ccc(Cl)cc2Cl)Cc2nc3ccc(Cl)cc3c(O)c21` (stereo not drawn), the “No. of cured mice” value in the series with Plasmodium berghei [2] is 5; in the series on Plasmodium berghei [10], 3; in the series with Plasmodium berghei [3], 5; with Plasmodium berghei [4], 4; in the series with Plasmodium berghei [5], 5; with Plasmodium berghei [6] it was 5. Besides, the “Delta mean survival time” value is 12.7 in the series on Plasmodium berghei [7] and 13.7 with Plasmodium berghei [9].

`O=C1CC(c2ccc(C(F)(F)F)cc2)Cc2nc3ccc(Cl)cc3c(O)c21` (stereo not drawn): the “No. of cured mice” value is given as 5 in the series on Plasmodium berghei [2]; 1 in the series on Plasmodium berghei [10]; 5 with Plasmodium berghei [3]; 2 with Plasmodium berghei [4]; 5 with Plasmodium berghei [5]; 4 in the series on Plasmodium berghei [6]. Besides, the “Delta mean survival time” value was 8.9 with Plasmodium berghei [7], 9.4 in the series with Plasmodium berghei [8] and 9.9 in the series with Plasmodium berghei [9].

For `O=C1CC(c2ccc(Cl)cc2Cl)Cc2nc3ccc(Cl)cc3c(O)c21` (stereo not drawn), the “No. of cured mice” value is 4 in the series with Plasmodium berghei [2]; 2 in the series with Plasmodium berghei [10]; 5 in the series with Plasmodium berghei [3]; 3 with Plasmodium berghei [4]; 5 with Plasmodium berghei [5]; 4 in the series on Plasmodium berghei [6]. Also, the “Delta mean survival time” value in the series on Plasmodium berghei [13] was found to be 17.8; with Plasmodium berghei [7], 10.3; with Plasmodium berghei [8], 15.8; in the series with Plasmodium berghei [9], 18.1.

Turning to `CCN(CC)CCCCCCC/N=C1\CC(c2ccc(Cl)cc2Cl)Cc2nc3ccc(Cl)cc3c(O)c21` (stereo not drawn), the “No. of cured mice” value was determined as 4 in the series on Plasmodium berghei [2]; 4 in the series with Plasmodium berghei [10]; 4 in the series with Plasmodium berghei [3]; 4 with Plasmodium berghei [4]; 5 with Plasmodium berghei [5]; 5 in the series on Plasmodium berghei [6]. The “Delta mean survival time” value in the series on Plasmodium berghei [13] was determined as 0.7; with Plasmodium berghei [7], 6.7; with Plasmodium berghei [11] it was 3.7; in the series with Plasmodium berghei [9], 9.7.

Take `CC1C(=O)c2c(n(O)c3ccc(Cl)cc3c2=O)CC1c1ccc(Cl)c(Cl)c1` (stereo not drawn): the “No. of cured mice” value with Plasmodium berghei [2] turned out to be 5; in the series with Plasmodium berghei [10], 3; in the series on Plasmodium berghei [3] it was 5; in the series with Plasmodium berghei [4], 4; in the series with Plasmodium berghei [5] it was 5; with Plasmodium berghei [6], 5. Besides, the figures for the “Delta mean survival time” value with Plasmodium berghei [7] and in the series on Plasmodium berghei [9] were 7.6 and 9.6, respectively.

For `N=C1CC(c2ccc(C(F)(F)F)cc2)Cc2nc3ccc(Cl)cc3c(O)c21` (stereo not drawn), the “No. of cured mice” value in the series with Plasmodium berghei [2] is 5; in the series with Plasmodium berghei [10], 1; in the series with Plasmodium berghei [3] it was 5; in the series with Plasmodium berghei [4], 5; with Plasmodium berghei [5] it was 5; in the series with Plasmodium berghei [6], 5. The “Delta mean survival time” value with Plasmodium berghei [7] is given as 11.2.

Take `CSc1ccc(C2C/C(=N\CCCN(C)C)c3c(nc4ccc(Cl)cc4c3O)C2)cc1` (stereo not drawn): the “No. of toxic deaths” value in the series with Plasmodium berghei [1] is 1. Also, the “No. of cured mice” value in the series on Plasmodium berghei [2] is listed as 1; in the series with Plasmodium berghei [3] it was 3; in the series on Plasmodium berghei [5] it was 4; in the series on Plasmodium berghei [6], 1. In addition, the “Delta mean survival time” value with Plasmodium berghei [13] is 9.8; with Plasmodium berghei [7], 2.8; in the series with Plasmodium berghei [11] it was 12.8; with Plasmodium berghei [8], 4; with Plasmodium berghei [9], 3.4.

As for `CN(C)CCC/N=C1/c2c([nH]c3ccc(Cl)cc3c2=O)CC(c2ccc(Cl)c(Cl)c2)C1Cc1ccccc1` (stereo not drawn), the “No. of toxic deaths” value with Plasmodium berghei [1] was 5. For the same compound, the “Delta mean survival time” value is given as 6.1 with Plasmodium berghei [13]; -0.1 with Plasmodium berghei [7]; 7.7 with Plasmodium berghei [11]; 0.7 with Plasmodium berghei [8]; 0.5 in the series with Plasmodium berghei [9].

In the case of `O=c1c2c(n(O)c3ccc(Cl)cc13)CC(c1ccc(C(F)(F)F)cc1)C/C2=N\CCCN(CCO)CCO` (stereo not drawn), the “No. of cured mice” value in the series on Plasmodium berghei [2] came to 5; in the series with Plasmodium berghei [10] it was 2; in the series on Plasmodium berghei [3], 5; in the series with Plasmodium berghei [4], 4; with Plasmodium berghei [5] it was 5; with Plasmodium berghei [6], 1. Besides, the “Delta mean survival time” value was 12 with Plasmodium berghei [7], 9.5 in the series with Plasmodium berghei [8] and 14.8 in the series on Plasmodium berghei [9].

Regarding `CCCCCCC/N=C1\CC(c2ccc(C(F)(F)F)cc2)Cc2c1c(=O)c1cc(Cl)ccc1n2O` (stereo not drawn), the “No. of toxic deaths” value with Plasmodium berghei [1] is on record as 1. In addition, the “No. of cured mice” value was found to be 5 in the series with Plasmodium berghei [2], 3 with Plasmodium berghei [3], 4 with Plasmodium berghei [5] and 5 in the series on Plasmodium berghei [6]. In addition, the “Delta mean survival time” value with Plasmodium berghei [11] amounted to 14.7; in the series on Plasmodium berghei [9] it was 4.3.

In the case of `CCN(CC)CCCC/N=C1\CC(c2ccc(C(F)(F)F)cc2)Cc2nc3ccc(Cl)cc3c(O)c21` (stereo not drawn), the “No. of cured mice” value in the series with Plasmodium berghei [2] worked out at 5; in the series on Plasmodium berghei [10], 2; in the series with Plasmodium berghei [3], 5; with Plasmodium berghei [4], 4; in the series on Plasmodium berghei [5], 5; with Plasmodium berghei [6], 5. The results for the “Delta mean survival time” value in the series with Plasmodium berghei [7] and in the series with Plasmodium berghei [9] were 18.6 and 13.6, respectively.

With `CC1C(=O)c2c(n(O)c3ccc(Cl)cc3c2=O)CC1c1ccc(Cl)cc1Cl` (stereo not drawn), the “No. of cured mice” value in the series with Plasmodium berghei [2] is 5; with Plasmodium berghei [10] it was 2; in the series with Plasmodium berghei [3] it was 5; in the series on Plasmodium berghei [4], 5; in the series with Plasmodium berghei [5] it was 5; in the series with Plasmodium berghei [6], 5. In addition, the “Delta mean survival time” value in the series with Plasmodium berghei [7] is 10.7.

With `O=C1CC(c2ccc(C(F)(F)F)cc2)Cc2c1c(=O)c1cc(Cl)ccc1n2O` (stereo not drawn) [FLOXACRINE], the “No. of cured mice” value in the series with Plasmodium berghei [2] is on record as 5; with Plasmodium berghei [10], 4; in the series with Plasmodium berghei [3], 5; in the series on Plasmodium berghei [4], 5; in the series with Plasmodium berghei [5] it was 3; with Plasmodium berghei [6] it was 5. For the same compound, the “Delta mean survival time” value in the series with Plasmodium berghei [7] amounted to 8.9; in the series with Plasmodium berghei [12], 3.4.
